According to ChEMBL document CHEMBL2331284, “Synthesis and biological evaluation of 1,3,4-thiadiazole analogues as novel AChE and BuChE inhibitors” (Eur J Med Chem, 2013):
The source made the active and inactive calls. No cut-off for these calls is given here.

How the values were obtained:
[1] = target: Cholinesterase (Equus caballus, UniProt P81908); assay: Inhibition of equine serum BChE using butyrylthiocholine iodide as substrate after 10 mins by Ellman method
[2] = target: Acetylcholinesterase (Electrophorus electricus, UniProt O42275); assay: Inhibition of electric eel AChE using […] as substrate after 10 mins by Ellman method
[3] = Selectivity ratio of IC50 for equine serum BChE to IC50 for electric eel AChE
How it was run: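 Modified Ellman assay for both enzymes: electric eel AChE with ATCh, or equine serum BuChE with BTCh; DTNB; 0.1 M potassium phosphate pH 8. Compound preincubated 10 min before substrate, absorbance rise at 412 nm at 1-min intervals, 37 °C. Seven concentrations (10⁻³–10⁻⁹ M) run in triplicate. IC50 from log dose–response; ratio = IC50(BuChE)/IC50(AChE).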

[4] = target: Acetylcholinesterase (Electrophorus electricus) (UniProt O42275); details: at 0.12 to 0.17 µM
[5] = target: Acetylcholinesterase (Electrophorus electricus) (UniProt O42275); assay: Non-competitive inhibition of electric eel AChE using acetylcholine iodide as substrate at 0.10 to 0.14 uM by Lineweaver-Burk method

Acetylcholinesterase, sequence (O42275 whole entry): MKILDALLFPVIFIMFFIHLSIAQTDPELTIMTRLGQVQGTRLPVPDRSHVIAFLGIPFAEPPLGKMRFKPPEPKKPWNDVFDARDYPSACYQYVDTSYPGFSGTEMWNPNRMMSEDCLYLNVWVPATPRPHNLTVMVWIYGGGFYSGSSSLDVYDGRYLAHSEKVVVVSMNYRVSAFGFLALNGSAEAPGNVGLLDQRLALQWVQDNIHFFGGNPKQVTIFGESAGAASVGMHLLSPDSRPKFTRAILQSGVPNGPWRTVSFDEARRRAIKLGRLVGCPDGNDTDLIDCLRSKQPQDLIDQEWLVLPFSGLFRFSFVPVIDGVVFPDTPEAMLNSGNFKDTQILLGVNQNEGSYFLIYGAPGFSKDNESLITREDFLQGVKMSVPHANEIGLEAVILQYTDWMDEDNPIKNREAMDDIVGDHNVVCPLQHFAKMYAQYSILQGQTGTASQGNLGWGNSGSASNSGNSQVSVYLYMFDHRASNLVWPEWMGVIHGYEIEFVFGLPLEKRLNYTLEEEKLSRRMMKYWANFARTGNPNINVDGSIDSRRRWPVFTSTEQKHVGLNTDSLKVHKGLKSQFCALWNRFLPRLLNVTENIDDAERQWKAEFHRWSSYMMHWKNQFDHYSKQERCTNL
Cholinesterase, sequence (P81908 whole entry): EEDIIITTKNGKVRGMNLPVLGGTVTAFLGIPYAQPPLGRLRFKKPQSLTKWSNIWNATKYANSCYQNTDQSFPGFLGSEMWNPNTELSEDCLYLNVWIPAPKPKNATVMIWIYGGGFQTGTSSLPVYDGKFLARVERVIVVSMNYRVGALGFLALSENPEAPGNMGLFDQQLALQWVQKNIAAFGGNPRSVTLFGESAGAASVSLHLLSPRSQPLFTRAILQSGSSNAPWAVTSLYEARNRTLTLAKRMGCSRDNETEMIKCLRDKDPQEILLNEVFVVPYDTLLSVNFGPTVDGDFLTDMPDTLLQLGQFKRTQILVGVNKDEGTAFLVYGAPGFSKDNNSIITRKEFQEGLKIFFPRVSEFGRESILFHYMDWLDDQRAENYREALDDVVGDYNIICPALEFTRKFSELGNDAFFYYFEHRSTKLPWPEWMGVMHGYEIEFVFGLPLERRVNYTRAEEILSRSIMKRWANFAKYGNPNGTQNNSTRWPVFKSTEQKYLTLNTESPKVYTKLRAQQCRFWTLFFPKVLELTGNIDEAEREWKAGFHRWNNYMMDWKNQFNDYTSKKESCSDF
Acetylcholinesterase (Electrophorus electricus), sequence (O42275 24-633 limits assumed): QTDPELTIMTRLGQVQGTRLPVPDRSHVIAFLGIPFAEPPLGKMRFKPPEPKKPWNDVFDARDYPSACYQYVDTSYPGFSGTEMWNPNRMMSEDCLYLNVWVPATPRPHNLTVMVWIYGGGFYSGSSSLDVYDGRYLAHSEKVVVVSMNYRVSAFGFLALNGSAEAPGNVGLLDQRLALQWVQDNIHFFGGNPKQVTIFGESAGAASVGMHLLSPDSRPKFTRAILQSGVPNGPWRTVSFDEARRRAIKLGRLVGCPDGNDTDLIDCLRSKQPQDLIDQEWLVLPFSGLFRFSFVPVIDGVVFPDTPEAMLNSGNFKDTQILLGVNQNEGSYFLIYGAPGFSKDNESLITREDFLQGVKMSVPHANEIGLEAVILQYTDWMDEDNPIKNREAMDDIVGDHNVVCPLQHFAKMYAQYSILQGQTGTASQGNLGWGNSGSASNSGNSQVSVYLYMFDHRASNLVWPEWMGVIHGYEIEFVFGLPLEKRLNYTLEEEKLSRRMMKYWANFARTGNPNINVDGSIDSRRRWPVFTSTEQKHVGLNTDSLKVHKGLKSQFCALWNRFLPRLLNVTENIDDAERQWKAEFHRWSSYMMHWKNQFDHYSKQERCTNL

Row | Compound | IC50 [1] [µM] | IC50 [2] [µM] | Ratio IC50 [3] | inhibition [4] | inhibition [5]
1 | COc1ccc(OC)c(-c2nnc(-c3ccc(O)cc3O)s2)c1 | 63.3 | 1.56 | 40.5 |  | 
2 | Oc1ccc(-c2nnc(-c3ccccc3Br)s2)c(O)c1 | 0.29 | 0.06 | 4.8 |  | 
3 | Nc1cccc(-c2nnc(-c3ccc(O)cc3O)s2)c1 | 84.3 | 1.73 | 48.7 |  | 
4 | COc1ccc(-c2nnc(-c3ccc(O)cc3O)s2)cc1 | 96.3 | 2.18 | 44.2 |  | 
5 | Cc1cc(-c2nnc(-c3ccc(O)cc3O)s2)ccc1[N+](=O)[O-] | 148 | 20.9 | 7.1 |  | 
6 | Oc1ccc(-c2nnc(-c3ccc(O)c(O)c3)s2)c(O)c1 | 2.16 | 0.19 | 11.4 |  | 
7 | COc1cc(-c2nnc(-c3ccc(O)cc3O)s2)ccc1O | 112 | 19.2 | 5.9 |  | 
8 | Cc1cccc(-c2nnc(-c3ccc(O)cc3O)s2)c1 | 17 | 0.16 | 106 | Active | 
9 | O=[N+]([O-])c1ccccc1-c1nnc(-c2ccc(O)cc2O)s1 | 57.3 | 2.12 | 27 |  | 
10 | O=[N+]([O-])c1cccc(-c2nnc(-c3ccc(O)cc3O)s2)c1 | 32.1 | 0.67 | 47.9 |  | 
11 | COc1ccccc1-c1nnc(-c2ccc(O)cc2O)s1 | 212 | 26.7 | 7.9 |  | 
12 | Oc1ccc(-c2nnc(-c3ccc(Cl)cc3Cl)s2)c(O)c1 | > 500 | 128 | > 3.9 |  | 
13 | COc1cccc(-c2nnc(-c3ccc(O)cc3O)s2)c1 | 27.3 | 1.87 | 25.5 |  | 
14 | Oc1ccc(-c2nnc(-c3ccccc3F)s2)c(O)c1 | > 500 | 1.07 | > 467 |  | 
15 | Oc1ccc(-c2nnc(-c3ccc(C(F)(F)F)cc3)s2)c(O)c1 | 26.5 | 0.09 | 294 |  | Active
16 | Oc1ccc(-c2nnc(-c3cc(Cl)cc(Cl)c3)s2)c(O)c1 | > 500 | 45.3 | > 11.1 |  | 
17 | COc1ccc(-c2nnc(-c3ccc(O)cc3O)s2)cc1OC | > 500 | 19.3 | > 25.9 |  | 
18 | Oc1ccc(-c2nnc(-c3ccccc3Cl)s2)c(O)c1 | 196 | 1.55 | 127 |  | 
19 | COc1cc(-c2nnc(-c3ccc(O)cc3O)s2)cc(OC)c1OC | 196 | 0.17 | 1150 |  | 
20 | Oc1ccc(-c2nnc(-c3cc(Cl)ccc3Cl)s2)c(O)c1 | 19.1 | 112 | 0.17 |  | 
21 | Oc1ccc(-c2nnc(-c3ccc(O)cc3O)s2)c(O)c1 | 26.7 | 1.89 | 14.2 |  | 
22 | CN(C)C(=O)Oc1cccc([N+](C)(C)C)c1 [NEOSTIGMINE BROMIDE] | 0.07 | 0.05 | 1.4 |  | 
